# Results of several laboratories.
# Protocols differ between the studies behind these lines.
# Target: Phosphorylase b kinase gamma catalytic chain, liver/testis isoform (PHKG2, Homo sapiens, UniProt P15735)
# Residues used in one study (P15735 1-406): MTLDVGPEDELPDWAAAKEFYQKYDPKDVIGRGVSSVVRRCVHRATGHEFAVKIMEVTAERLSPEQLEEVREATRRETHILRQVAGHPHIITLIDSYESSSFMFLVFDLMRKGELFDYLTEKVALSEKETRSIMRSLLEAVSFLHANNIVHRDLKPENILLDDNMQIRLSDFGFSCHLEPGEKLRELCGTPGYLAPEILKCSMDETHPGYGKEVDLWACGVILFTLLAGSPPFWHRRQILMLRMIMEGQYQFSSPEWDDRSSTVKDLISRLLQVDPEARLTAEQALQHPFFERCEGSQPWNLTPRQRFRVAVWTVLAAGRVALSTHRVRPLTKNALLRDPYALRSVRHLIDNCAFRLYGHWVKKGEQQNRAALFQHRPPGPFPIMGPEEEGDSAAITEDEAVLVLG
Structure (SMILES),test,setting,endpoint,value
Cn1cc(-c2cccc(N3CCc4c(sc5c4CC(C)(C)C5)C3=O)c2CO)cc(Nc2ccncn2)c1=O,"enzyme activity, inhibitor",1 µM,inhibition,-1%
O=C(NCc1ncc(C(F)(F)F)cc1Cl)c1ccc2c(c1)C1(CCS(=O)(=O)CC1)[C@H](C1CC1)N2S(=O)(=O)c1ccc(F)cc1,"cell-free assay, competition with immobilised ligand",1 µM,remaining binding,96%
CC(C)(C)c1cc(C=C(C#N)C#N)cc(Br)c1O,"enzyme activity, inhibitor",0.5 µM,remaining activity,106%
Cc1nn(C)cc1-c1nc2c(N3CCN(Cc4ccc(Cl)cc4)CC3)c(Cl)cnc2[nH]1,"binding, competition with immobilised ligand",1 µM,remaining binding,100%
COc1ncccc1-c1cnn2ccc(N3CCN(C(=O)OC(C)C)CC3)nc12,"binding, competition with immobilised ligand",1 µM,remaining binding,100%
Cn1cncc1[C@@](O)(COc1ccc(C#N)cc1-c1ccc(OC(F)(F)F)cc1)c1ccc(C#N)cc1,"cell-free assay, competition with immobilised ligand",1 µM,remaining binding,92%
O=c1[nH]c2ccccc2n1C1CCN(Cc2ccc(-c3[nH]c4cc5ncnc5cc4nc3-c3ccccc3)cc2)CC1,cell-free assay,0.5 µM,remaining signal,104%
Cn1cc(-c2cc(F)cc(N3CCn4c(cc5c4CCCC5)C3=O)c2CO)cc(Nc2ccc(N3CCN(C4COC4)CC3)cn2)c1=O,"enzyme activity, inhibitor",0.1 µM,inhibition,8%
Nc1ncc(-c2nc(N3CCOCC3)nc(N3CCOCC3)n2)c(C(F)F)n1,"binding, competition with immobilised ligand",10 µM,remaining binding,67%
